Results published in ChEMBL document CHEMBL4706506 (Eur J Med Chem, 2020).
The source made the active and inactive calls. No cut-off for these calls is given here.

Experiments:
HCT-116 = assay: Antiproliferative activity against human HCT-116 cells assessed as inhibition of cell proliferation measured after 48 hrs by CCK-8 assay; type: functional, cell-based; conditions: HCT-116, 48 h
Procedure, shortened: (§1)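 RPMI-1640 with 10% FBS, 37 °C, 5% CO2. Cells seeded at 1-3 × 10^4/well and exposed to 0.00098–64 μM (nine 4-fold steps) or 0.1% DMSO vehicle for 48 h. CCK-8 then added for 4 h; absorbance read at 450 nm. IC50 taken from dose–response curves; mean ± SD of three independent experiments.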

A549 = assay: Antiproliferative activity against human A549 cells assessed as inhibition of cell proliferation measured after 48 hrs by CCK-8 assay; type: functional, cell-based; conditions: A549, 48 h; procedure, shortened: as §1
[1] = Toxicity in C57/BL mouse […] with mouse B16-F0 cells assessed as body weight loss at 10 to 20 mg/kg, ip measured after 16 days in relative to control; type: organism-based; conditions: in vivo, 384 h, dose 10-20 mg/kg, time 16 day
B16-F0 [2] = assay: Antitumour activity against mouse B16-F0 cells transplanted in C57/BL mouse assessed as decrease in tumour weight at 10 mg/kg, ip measured after 16 days in relative to control; type: functional; set-up: scale not given: the % may be the effect or the level left; conditions: time 16 day
[3] = Metabolic stability in human liver microsomes assessed as half life in presence of NADPH at 0.5 uM measured after 4 hrs by LC/MS method; type: ADME, Microsome
MCF7 [4] = assay: Induction of cell cycle arrest in human MCF7 cells assessed as accumulation of cells at G2/M phase measured after 48 hrs by FACS Calibur flow cytometry in relative to control; type: functional, cell-based
Procedure, shortened: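 MCF-7 cells plated for 24 h, then exposed to compound (5 or 10 nM; DMSO control) for 48 h. Fixed in 70% ethanol at 4 °C for 12 h, then RNase A and propidium iodide staining for 30 min. DNA content measured by flow cytometry.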

[5] = Binding affinity to pig brain tubulin at 37 degree C preincubated for 5 mins; type: tissue-based, Sus scrofa
Procedure, shortened: (§2)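 Porcine brain tubulin purified by three assembly/disassembly cycles and phosphocellulose chromatography. Mixed with graded compound concentrations in PEM (100 mM PIPES, 1 mM EGTA, 1 mM MgCl2) with 1 mM GTP and 5% glycerol. Polymerization followed at 37 °C by light scattering at 340 nm; variants ran at 30 °C, or with 5 min preincubation before GTP addition. IC50 reported.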

[6] = Toxicity in C57/BL mouse […] with mouse B16-F0 cells assessed as kidney histology at 10 to 20 mg/kg, ip measured after 16 days by H and E staining method in relative to control; type: organism-based; conditions: in vivo, 384 h, dose 10-20 mg/kg, time 16 day
B16-F0 [7] = assay: Inhibition of tubulin polymerization in mouse B16-F0 cells at 40 nM measured after 6 hrs by DAPI staining based immunofluorescent assay relative to control; type: cell-based
Procedure, shortened: (§3)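 Fixed in 4% paraformaldehyde, permeabilized with 0.5% Triton X-100 for 15 min, goat serum blocked. Anti-tubulin antibody 2 h at 4 °C, then fluorescent secondary antibody and DAPI nuclear counterstain. Imaged by confocal microscopy.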

B16-F0 [8] = assay: Antitumour activity against mouse B16-F0 cells transplanted in C57/BL mouse assessed as decrease in tumour weight at 20 mg/kg, ip measured after 16 days in relative to control; type: functional; set-up: scale not given: the % may be the effect or the level left; conditions: time 16 day
B16-F0 [9] = assay: Antitumour activity against mouse B16-F0 cells transplanted in C57/BL mouse assessed as decrease in tumour volume at 10 mg/kg, ip measured after 16 days in relative to control; type: functional; set-up: scale not given: the % may be the effect or the level left; conditions: time 16 day
B16-F0 [10] = assay: Inhibition of tubulin polymerization in mouse B16-F0 cells at 160 nM measured after 6 hrs by DAPI staining based immunofluorescent assay relative to control; type: cell-based; conditions: dose 40.0 nM, in the assay text read “at 40 nM” for “at 160 nM”; procedure, shortened: as §3
[11] = Binding affinity to pig brain tubulin at 30 degree C without preincubation; type: tissue-based, Sus scrofa; procedure, shortened: as §2
MCF7 [12] = assay: Antiproliferative activity against human MCF7 cells assessed as inhibition of cell proliferation measured after 48 hrs by CCK-8 assay; type: functional, cell-based; conditions: MCF7, 48 h
[13] = Inhibition of pig brain tubulin polymerization measured by light scattering based spectrophotometer method; type: tissue-based, Sus scrofa; procedure, shortened: as §2
B16-F0 [14] = assay: Induction of microtubule destabilization in mouse B16-F0 cells assessed as short and wrapped structure at 40 nM measured after 6 hrs by DAPI staining based immunofluorescent assay relative to control; type: cell-based; procedure, shortened: as §3
[15] = Metabolic stability in mouse liver microsomes assessed as half life in presence of NADPH at 0.5 uM measured after 4 hrs by LC/MS method; type: ADME, Microsome
MCF7 [16] = assay: Inhibition of cell migration in human MCF7 cells measured after 24 hrs by phase contrast microscopy based wound healing assay relative to control; type: functional; conditions: dose 10-40 nM
Procedure, shortened: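 Confluent MCF-7 monolayers, grown 24 h, scratched with a pipette tip and washed with PBS. Medium with 0, 10, 20 or 40 nM compound added. Wounds photographed by phase contrast at 0 and 24 h; migration distance measured manually.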

B16-F0 [17] = assay: Antiproliferative activity against mouse B16-F0 cells assessed as inhibition of cell proliferation measured after 48 hrs by CCK-8 assay; type: functional, cell-based; conditions: B16F0, 48 h; procedure, shortened: as §1
[18] = Toxicity in C57/BL mouse […] with mouse B16-F0 cells assessed as liver histology at 10 to 20 mg/kg, ip measured after 16 days by H and E staining method in relative to control; type: organism-based; conditions: in vivo, 384 h, dose 10-20 mg/kg, time 16 day
B16-F0 [19] = assay: Antitumour activity against mouse B16-F0 cells transplanted in C57/BL mouse assessed as decrease in tumour volume at 20 mg/kg, ip measured after 16 days in relative to control; type: functional; set-up: scale not given: the % may be the effect or the level left; conditions: time 16 day
[20] = Binding affinity to pig brain tubulin at 37 degree C without preincubation; type: tissue-based, Sus scrofa; procedure, shortened: as §2
HeLa = assay: Antiproliferative activity against human HeLa cells assessed as inhibition of cell proliferation measured after 48 hrs by CCK-8 assay; type: functional, cell-based; procedure, shortened: as §1

COc1cc(-c2ccnc3cc(-c4ccc(C)cc4)nn23)cc(OC)c1OC
IC50 (HCT-116): 48 nM | IC50 (A549): 3 nM | Activity [1]: Non-Toxic | Activity (B16-F0 [2]): 38.6% | half-life at 0.5 µM [3]: 2.08 h | Activity (MCF7 [4]): Active | IC50 [5]: 1600 nM | Activity [6]: Non-Toxic | inhibition (B16-F0 [7]): Active | Activity (B16-F0 [8]): 74.5% | Activity (B16-F0 [9]): 40.1% | inhibition (B16-F0 [10]): Active | IC50 [11]: 2100 nM | IC50 (MCF7 [12]): 47 nM | IC50 [13]: 2100 nM | Activity (B16-F0 [14]): Active | half-life at 0.5 µM [15]: 2 h | inhibition (MCF7 [16]): Active | IC50 (B16-F0 [17]): 21 nM | Activity [18]: Non-Toxic | Activity (B16-F0 [19]): 77.4% | IC50 [20]: 2100 nM | IC50 (HeLa): 21 nM
